ChEMBL document CHEMBL1255284, “Aspergillus section Fumigati: antifungal susceptibility patterns and sequence-based identification” (2008)
Values after ≈ are worked out from the molar mass of the structure shown.

Key:
Aspergillus lentulus [1] = assay: Antimicrobial activity against Aspergillus lentulus isolate CNM-CM-4387 obtained from sputum of patient after 48 hrs by broth microdilution method; type: functional; settings: isolate CNM-CM-4387, 48 h
Procedure, shortened: (§1)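 CLSI M38-A broth microdilution with modifications: RPMI 1640 with L-glutamine, 2% glucose, buffered to pH 7 with 0.165 M MOPS. Inoculum of 1 × 10^5 to 5 × 10^5 CFU/ml from 3- to 5-day-old cultures. Incubated 35°C, 48 h, humid. Visual reading with a mirror. MIC is complete growth inhibition; echinocandin MEC is hyphal morphological alteration. Azoles 8 to 0.015 μg/ml; others 16 to 0.03 μg/ml.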

Aspergillus viridinutans [2] = assay: Antimicrobial activity against Aspergillus viridinutans isolate CNM-CM-4518 obtained from nail of patient after 48 hrs by broth microdilution method; type: functional; settings: isolate CNM-CM-4518, 48 h; procedure, shortened: as §1
Aspergillus fumigatus = assay: Antimicrobial activity against Aspergillus fumigatus ATCC 2004305 after 48 hrs by broth microdilution method; type: functional; settings: ATCC 2004305, 48 h
Aspergillus lentulus [3] = assay: Antimicrobial activity against Aspergillus lentulus isolate CNM-CM-3134 obtained from sputum of patient after 48 hrs by broth microdilution method; type: functional; settings: isolate CNM-CM-3134, 48 h; procedure, shortened: as §1
Neosartorya hiratsukae [4] = assay: Antimicrobial activity against Neosartorya hiratsukae isolate CNM-CM-3740 obtained from oropharyngeal exudate of patient after 48 hrs by broth microdilution method; type: functional; settings: Aspergillus hiratsukae, isolate CNM-CM-3740, 48 h; procedure, shortened: as §1
Neosartorya hiratsukae [5] = assay: Antimicrobial activity against Neosartorya hiratsukae isolate CNM-CM-3305 obtained from skin of patient after 48 hrs by broth microdilution method; type: functional; settings: Aspergillus hiratsukae, isolate CNM-CM-3305, 48 h; procedure, shortened: as §1
Aspergillus lentulus [6] = assay: Antimicrobial activity against Aspergillus lentulus isolate CNM-CM-4330 obtained from sputum of patient after 48 hrs by broth microdilution method; type: functional; settings: isolate CNM-CM-4330, 48 h; procedure, shortened: as §1
[7] = test system: Aspergillus fumisynnematus; assay: Antimicrobial activity against Aspergillus fumisynnematus isolate CNM-CM-4063 obtained from bronchoalveolar aspirate of patient after 48 hrs by broth microdilution method; type: functional; settings: isolate CNM-CM-4063, Lung; procedure, shortened: as §1
Aspergillus lentulus [8] = assay: Antimicrobial activity against Aspergillus lentulus isolate CNM-CM-4426 obtained from sputum of patient after 48 hrs by broth microdilution method; type: functional; settings: isolate CNM-CM-4426, 48 h; procedure, shortened: as §1
Aspergillus lentulus [9] = assay: Antimicrobial activity against Aspergillus lentulus isolate CNM-CM-4415 obtained from sputum of patient after 48 hrs by broth microdilution method; type: functional; settings: isolate CNM-CM-4415, 48 h; procedure, shortened: as §1
Aspergillus lentulus [10] = assay: Antimicrobial activity against Aspergillus lentulus isolate CNM-CM-4420 obtained from nail of patient after 48 hrs by broth microdilution method; type: functional; settings: isolate CNM-CM-4420, 48 h; procedure, shortened: as §1
Aspergillus lentulus [11] = assay: Antimicrobial activity against Aspergillus lentulus isolate CNM-CM-3538 obtained from sputum of patient after 48 hrs by broth microdilution method; type: functional; settings: isolate CNM-CM-3538, 48 h; procedure, shortened: as §1
Aspergillus lentulus [12] = assay: Antimicrobial activity against Aspergillus lentulus isolate CNM-CM-4428 obtained from skin of patient after 48 hrs by broth microdilution method; type: functional; settings: isolate CNM-CM-4428, 48 h; procedure, shortened: as §1
Aspergillus lentulus [13] = assay: Antimicrobial activity against Aspergillus lentulus isolate CNM-CM-3599 obtained from sputum of patient after 48 hrs by broth microdilution method; type: functional; settings: isolate CNM-CM-3599, 48 h; procedure, shortened: as §1
Neosartorya hiratsukae [14] = assay: Antimicrobial activity against Neosartorya hiratsukae isolate CNM-CM-4328 obtained from cornea of patient after 48 hrs by broth microdilution method; type: functional; settings: Aspergillus hiratsukae, isolate CNM-CM-4328, Cornea; procedure, shortened: as §1
Aspergillus lentulus [15] = assay: Antimicrobial activity against Aspergillus lentulus isolate CNM-CM-3537 obtained from sputum of patient after 48 hrs by broth microdilution method; type: functional; settings: isolate CNM-CM-3537, 48 h; procedure, shortened: as §1
Neosartorya hiratsukae [16] = assay: Antimicrobial activity against Neosartorya hiratsukae isolate CNM-CM-3764 obtained from oropharyngeal exudate of patient after 48 hrs by broth microdilution method; type: functional; settings: Aspergillus hiratsukae, isolate CNM-CM-3764, 48 h; procedure, shortened: as §1
Aspergillus viridinutans [17] = assay: Antimicrobial activity against Aspergillus viridinutans isolate CNM-CM-3147 obtained from oropharyngeal exudate of patient after 48 hrs by broth microdilution method; type: functional; settings: isolate CNM-CM-3147, 48 h; procedure, shortened: as §1
[18] = test system: Aspergillus fumigatiaffinis; assay: Antimicrobial activity against Aspergillus fumigatiaffinis isolate CNM-CM-3227 obtained from bronchoalveolar lavage fluid of patient after 48 hrs by broth microdilution method; settings: isolate CNM-CM-3227, Lung
[19] = test system: Neosartorya pseudofischeri; assay: Antimicrobial activity against Neosartorya pseudofischeri isolate CNM-CM-3914 obtained from nail of patient after 48 hrs by broth microdilution method; type: functional; settings: Aspergillus thermomutatus, isolate CNM-CM-3914, 48 h
Procedure, shortened: (§2)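 CLSI M38-A broth microdilution with modifications: RPMI 1640 with L-glutamine, MOPS-buffered to pH 7, plus 2% glucose. Inoculum 1 × 10^5 to 5 × 10^5 CFU/ml from 3–5-day cultures. Incubated at 35°C for 48 h, humid. Read visually with a mirror. MIC = complete growth inhibition; echinocandin MEC = altered hyphal morphology. QC strain A. fumigatus ATCC 2004305.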

Aspergillus lentulus [20] = assay: Antimicrobial activity against Aspergillus lentulus isolate CNM-CM-3364 obtained from bronchoalveolar lavage fluid of patient after 48 hrs by broth microdilution method; type: functional; settings: isolate CNM-CM-3364, Lung; procedure, shortened: as §1
Aspergillus lentulus [21] = assay: Antimicrobial activity against Aspergillus lentulus isolate CNM-CM-1290 obtained from sputum of patient after 48 hrs by broth microdilution method; type: functional; settings: isolate CNM-CM-1290, 48 h; procedure, shortened: as §1
Aspergillus lentulus [22] = assay: Antimicrobial activity against Aspergillus lentulus isolate CNM-CM-3583 obtained from sputum of patient after 48 hrs by broth microdilution method; type: functional; settings: isolate CNM-CM-3583, 48 h; procedure, shortened: as §1
[23] = test system: Neosartorya pseudofischeri; assay: Antimicrobial activity against Neosartorya pseudofischeri isolate CNM-CM-4060 obtained from sputum of patient after 48 hrs by broth microdilution method; type: functional; settings: Aspergillus thermomutatus; procedure, shortened: as §2
[24] = test system: Neosartorya pseudofischeri; assay: Antimicrobial activity against Neosartorya pseudofischeri isolate CNM-CM-3769 obtained from sputum of patient after 48 hrs by broth microdilution method; type: functional; settings: Aspergillus thermomutatus; procedure, shortened: as §2
Aspergillus lentulus [25] = assay: Antimicrobial activity against Aspergillus lentulus isolate CNM-CM-4370 obtained from sputum of patient after 48 hrs by broth microdilution method; type: functional; settings: isolate CNM-CM-4370, 48 h; procedure, shortened: as §1
Neosartorya hiratsukae [26] = assay: Antimicrobial activity against Neosartorya hiratsukae isolate CNM-CM-3303 obtained from skin of patient after 48 hrs by broth microdilution method; type: functional; settings: Aspergillus hiratsukae, isolate CNM-CM-3303, 48 h; procedure, shortened: as §1
[27] = test system: Neosartorya pseudofischeri; assay: Antimicrobial activity against Neosartorya pseudofischeri isolate CNM-CM-2270 obtained from sputum of patient after 48 hrs by broth microdilution method; type: functional; settings: Aspergillus thermomutatus, isolate CNM-CM-2270, 48 h; procedure, shortened: as §2
[28] = test system: Aspergillus fumigatiaffinis; assay: Antimicrobial activity against Aspergillus fumigatiaffinis isolate CNM-CM-2280 obtained from sputum of patient after 48 hrs by broth microdilution method; settings: isolate CNM-CM-2280, 48 h

SMILES | MIC (Aspergillus lentulus [1]) [mg/L] | MIC (Aspergillus viridinutans [2]) [mg/L] | MIC (Aspergillus fumigatus) [mg/L] | MIC (Aspergillus lentulus [3]) [mg/L] | MIC (Neosartorya hiratsukae [4]) [mg/L] | MIC (Neosartorya hiratsukae [5]) [mg/L] | MIC (Aspergillus lentulus [6]) [mg/L] | MIC [7] [mg/L] | MIC (Aspergillus lentulus [8]) [mg/L] | MIC (Aspergillus lentulus [9]) [mg/L] | MIC (Aspergillus lentulus [10]) [mg/L] | MIC (Aspergillus lentulus [11]) [mg/L] | MIC (Aspergillus lentulus [12]) [mg/L] | MIC (Aspergillus lentulus [13]) [mg/L] | MIC (Neosartorya hiratsukae [14]) [mg/L] | MIC (Aspergillus lentulus [15]) [mg/L] | MIC (Neosartorya hiratsukae [16]) [mg/L] | MIC (Aspergillus viridinutans [17]) [mg/L] | MIC [18] [mg/L] | MIC [19] [mg/L] | also measured
CC[C@@H]([C@H](C)O)n1ncn(-c2ccc(N3CCN(c4ccc(OC[C@@H]5CO[C@@](Cn6cncn6)(c6ccc(F)cc6F)C5)cc4)CC3)cc2)c1=O [POSACONAZOLE] | 0.25 (≈ 0.357 µM) | 0.25 (≈ 0.357 µM) | 0.03 (≈ 0.0428 µM) | 0.56 (≈ 0.799 µM) | 0.1 (≈ 0.143 µM) | 0.045 (≈ 0.0642 µM) | 0.12 (≈ 0.171 µM) | 0.12 (≈ 0.171 µM) | 0.2 (≈ 0.285 µM) | 0.33 (≈ 0.471 µM) | 0.33 (≈ 0.471 µM) | 0.75 (≈ 1.07 µM) | 0.62 (≈ 0.885 µM) | 0.5 (≈ 0.713 µM) | 0.09 (≈ 0.128 µM) | 0.28 (≈ 0.4 µM) | 0.16 (≈ 0.228 µM) | 0.41 (≈ 0.585 µM) | 0.625 (≈ 0.892 µM) | 0.5 (≈ 0.713 µM) | MIC (Aspergillus lentulus [20]): 2 mg/L (≈ 2.85 µM); MIC (Aspergillus lentulus [21]): 0.4 mg/L (≈ 0.571 µM); MIC (Aspergillus lentulus [22]): 0.25 mg/L (≈ 0.357 µM); MIC [23]: 0.29 mg/L (≈ 0.414 µM); MIC [24]: 0.25 mg/L (≈ 0.357 µM); MIC (Aspergillus lentulus [25]): 0.18 mg/L (≈ 0.257 µM); MIC (Neosartorya hiratsukae [26]): 0.06 mg/L (≈ 0.0856 µM); MIC [27]: 0.31 mg/L (≈ 0.442 µM); MIC [28]: 1.16 mg/L (≈ 1.66 µM)
C[C@@H](c1nc(-c2ccc(C#N)cc2)cs1)[C@](O)(Cn1cncn1)c1ccc(F)cc1F [RAVUCONAZOLE] | 3 (≈ 6.86 µM) | 4 (≈ 9.14 µM) | 0.25 (≈ 0.571 µM) | 6 (≈ 13.7 µM) | 0.66 (≈ 1.51 µM) | 0.25 (≈ 0.571 µM) | 1.5 (≈ 3.43 µM) | 0.83 (≈ 1.9 µM) | 5.33 (≈ 12.2 µM) | 4.66 (≈ 10.7 µM) | 4 (≈ 9.14 µM) | 7 (≈ 16 µM) | 5 (≈ 11.4 µM) | 2 (≈ 4.57 µM) | 0.5 (≈ 1.14 µM) | 3 (≈ 6.86 µM) | 1.33 (≈ 3.04 µM) | 5.66 (≈ 12.9 µM) | 5 (≈ 11.4 µM) | 4 (≈ 9.14 µM) | MIC (Aspergillus lentulus [20]): 5.6 mg/L (≈ 12.8 µM); MIC (Aspergillus lentulus [21]): 3.5 mg/L (≈ 8 µM); MIC (Aspergillus lentulus [22]): 2 mg/L (≈ 4.57 µM); MIC [23]: 3.33 mg/L (≈ 7.61 µM); MIC [24]: 2 mg/L (≈ 4.57 µM); MIC (Aspergillus lentulus [25]): 5.33 mg/L (≈ 12.2 µM); MIC (Neosartorya hiratsukae [26]): 0.375 mg/L (≈ 0.857 µM); MIC [27]: 3.5 mg/L (≈ 8 µM); MIC [28]: 6 mg/L (≈ 13.7 µM)
